Assay results of several laboratories.
Protocols differ between the studies behind these lines.
Neuronal acetylcholine receptor subunit alpha-4/beta-2: Neuronal acetylcholine receptor subunit alpha-4/beta-2 (Mus musculus, UniProt O70174+Q9ERK7)
Long-chain-fatty-acid--AMP ligase FadD28: Long-chain-fatty-acid--AMP ligase FadD28 (Mycobacterium tuberculosis, UniProt P9WQ59)
HTR7: 5-hydroxytryptamine receptor 7 (HTR7, Homo sapiens, UniProt P34969)

CNC(C)C/C=C/c1cncc(C#Cc2ccccc2)c1 (stereo not drawn) has a Ki of 134 nM (Neuronal acetylcholine receptor subunit alpha-4/beta-2; ligand displacement; radioligand; cell membranes).
CCCCCCCCCCCCCC(=O)NS(=O)(=O)OC[C@H]1O[C@@H](n2cnc3c(N)nc(C#CCOCCOCCOCCNC(=O)c4ccc(C(=O)O)c(-c5c6ccc(=[N+](C)C)cc-6oc6cc(N(C)C)ccc56)c4)nc32)[C@H](O)[C@@H]1O gave a Kd of 245 nM (Long-chain-fatty-acid--AMP ligase FadD28; binding; FP).
CN(C)CCc1c[nH]c2ccccc12 gave a Ki of 210 nM (HTR7; ligand displacement; radioligand).
CC[C@@H](CO)NC(=O)[C@@H]1C=C2c3cccc4c3c(cn4C)C[C@H]2N(C)C1 gave a Ki of 32 nM (HTR7; ligand displacement; radioligand; cell membranes).
CCCCCCCCCCCCCC(=O)NS(=O)(=O)OC[C@H]1O[C@@H](n2cnc3c(N)ncnc32)[C@H](O)[C@@H]1O gave a Kd of 365 nM (Long-chain-fatty-acid--AMP ligase FadD28; binding; ITC).
CCCCCCCCCCCC(=O)NS(=O)(=O)OC[C@H]1O[C@@H](n2cnc3c(N)ncnc32)[C@H](O)[C@@H]1O gave a Ki of 6000 nM (Long-chain-fatty-acid--AMP ligase FadD28; enzyme activity; inhibitor).
N#Cc1ccc(C(=O)NOCc2ccc(C(F)(F)F)cc2)cc1 has an IC50 of 14900 nM (NAD-dependent protein deacylase sirtuin-6 (SIRT6, Homo sapiens, UniProt Q8N6T7); enzyme activity; inhibitor; fluorescence).
The Ki of CN1[C@@H]2CC[C@H]1C=C(c1cncc(Br)c1)C2 is reported as 2.31 nM (Neuronal acetylcholine receptor subunit alpha-4/beta-2; ligand displacement; radioligand; cell membranes).
For FC(F)(F)c1cccc(N2CCNCC2)c1, the Ki was 1620 nM (HTR7; ligand displacement; radioligand; cell membranes).
